# Results published in paper PMC9052103 (RSC Advances, 2020).
# What was measured:
# S. aureus ATCC BAA-44 = assay: MIC, 96-well microtiter broth dilution; format: cell-based
# E. faecalis ATCC 29212 = assay: MIC, 96-well microtiter broth dilution; format: cell-based
# B. subtilis 168 = assay: MIC, 96-well microtiter broth dilution; format: cell-based
# [1] = test system: K. pneumoniae ATCC BAA-2470; assay: MIC, 96-well microtiter broth dilution; format: cell-based; settings: NDM-1 expressing strain
# E. cloacae ATCC BAA-1143 = assay: MIC, 96-well microtiter broth dilution; format: cell-based; settings: AmpC beta-lactamase expressing strain
# S. aureus ATCC 43300 = assay: MIC, 96-well microtiter broth dilution; format: cell-based; settings: MRSA
# S. aureus ATCC BAA-1747 = assay: MIC, 96-well microtiter broth dilution; format: cell-based; settings: MRSA
# S. aureus ATCC BAA-41 = assay: MIC, 96-well microtiter broth dilution; format: cell-based; settings: MRSA
# [2] = test system: S. epidermidis ATCC 12228; assay: MIC, 96-well microtiter broth dilution; format: cell-based
# E. faecium ATCC 49624 = assay: MIC, 96-well microtiter broth dilution; format: cell-based
# S. aureus ATCC 29213 = assay: MIC, 96-well microtiter broth dilution; format: cell-based; settings: Table 2
# A. baumannii ATCC 19606 = assay: MIC, 96-well microtiter broth dilution; format: cell-based; settings: Multi-drug resistant strain
# E. faecium ATCC 700221 = assay: MIC, 96-well microtiter broth dilution; format: cell-based; settings: Vancomycin-resistant strain; Table 2
# S. aureus FtsZ = target: T1, S. aureus FtsZ (Staphylococcus aureus, UniProt P0A031); assay: Light-scattering assay of FtsZ polymerization; format: biochemical
# T1 sequence (P0A031 1-390): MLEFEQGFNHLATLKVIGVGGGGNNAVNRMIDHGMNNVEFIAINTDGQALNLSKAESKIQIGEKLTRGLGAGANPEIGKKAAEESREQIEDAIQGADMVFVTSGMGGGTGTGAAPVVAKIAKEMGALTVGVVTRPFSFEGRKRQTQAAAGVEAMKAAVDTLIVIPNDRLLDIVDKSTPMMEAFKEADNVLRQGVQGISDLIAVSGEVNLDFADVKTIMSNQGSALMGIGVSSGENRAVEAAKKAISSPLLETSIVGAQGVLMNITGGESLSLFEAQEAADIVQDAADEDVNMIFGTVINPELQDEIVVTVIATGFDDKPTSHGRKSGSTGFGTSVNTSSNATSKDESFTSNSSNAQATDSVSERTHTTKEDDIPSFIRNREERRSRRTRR
# Outline: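 S. aureus FtsZ (4 μM) in 50 mM MOPS pH 6.5, preincubated 10 min at 25 °C with 1% DMSO vehicle or test compound. Baseline set after adding 50 mM KCl and 10 mM MgCl2. After 10 min, 1 mM GTP added. 90° light scattering (excitation/emission 600 nm) followed for 25 min, with blank background subtracted. Rate and extent of polymerization calculated. Triplicates.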
# S. aureus ATCC BAA-1720 = assay: MIC, 96-well microtiter broth dilution; format: cell-based; settings: MRSA
# [3] = test system: P. aeruginosa ATCC BAA-2108; assay: MIC, 96-well microtiter broth dilution; format: cell-based; settings: Multi-drug resistant strain
# E. coli ATCC BAA-2469 = assay: MIC, 96-well microtiter broth dilution; format: cell-based; settings: NDM-1 expressing strain
Substance,MIC S. aureus ATCC BAA-44 (S. aureus ATCC BAA-44),MIC E. faecalis ATCC 29212 (E. faecalis ATCC 29212),MIC B. subtilis 168 (B. subtilis 168),MIC K. pneumoniae ATCC BAA-2470 [1],MIC E. cloacae ATCC BAA-1143 (E. cloacae ATCC BAA-1143),MIC S. aureus ATCC 43300 (S. aureus ATCC 43300),MIC S. aureus ATCC BAA-1747 (S. aureus ATCC BAA-1747),MIC S. aureus ATCC BAA-41 (S. aureus ATCC BAA-41),MIC S. epidermidis ATCC 12228 [2],MIC E. faecium ATCC 49624 (E. faecium ATCC 49624),MIC S. aureus ATCC 29213 (S. aureus ATCC 29213),MIC A. baumannii ATCC 19606 (A. baumannii ATCC 19606),MIC E. faecium ATCC 700221 (E. faecium ATCC 700221),Effect on FtsZ polymerization at a concentration gradient (S. aureus FtsZ; 0.125–0.5 μg mL^−1),"Light scattering signal compared to control (FtsZ polymerization) (S. aureus FtsZ; same concentration, 0.125 μg mL^−1)",MIC S. aureus ATCC BAA-1720 (S. aureus ATCC BAA-1720),MIC P. aeruginosa ATCC BAA-2108 [3],MIC E. coli ATCC BAA-2469 (E. coli ATCC BAA-2469)
1-Methyl-2-((E)-4-(methylthio)styryl)-4-((Z)-(3-(3-(piperidin-1-yl)propyl)benzo[d]thiazol-2(3H)-ylidene)methyl)quinolin-1-ium iodide [Compound 4e3],8 µg/mL,>64 µg/mL,8 µg/mL,64 µg/mL,64 µg/mL,8 µg/mL,16 µg/mL,16 µg/mL,4 µg/mL,16 µg/mL,8 µg/mL,64 µg/mL,8 µg/mL,did not show significant change,almost no signal change,16 µg/mL,–,–
2-((E)-4-(Dimethylamino)styryl)-1-methyl-4-((Z)-(3-(3-(piperidin-1-yl)propyl)benzo[d]thiazol-2(3H)-ylidene)methyl)quinolin-1-ium iodide [Compound 4e4],8 µg/mL,32 µg/mL,8 µg/mL,–,64 µg/mL,8 µg/mL,16 µg/mL,16 µg/mL,2 µg/mL,32 µg/mL,16 µg/mL,>64 µg/mL,4 µg/mL,–,–,8 µg/mL,64 µg/mL,8 µg/mL
